TRPC6 act – activates the mouse TRPC6 cation channel. Q61143. HEK293-TRPC6 membrane potential dye fluorescence; active compounds read high. B-score at 10 µM. hit rate 0.13% among 310,000. AID 2550;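 active means B-score of the integrated fluorescence ratio above library mean plus 3 SD, and starting fluorescence ratio within library mean plus 5 SD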;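 further: higher score means more depolarization so channel activation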
Target sequence (Q61143 whole entry, looked up): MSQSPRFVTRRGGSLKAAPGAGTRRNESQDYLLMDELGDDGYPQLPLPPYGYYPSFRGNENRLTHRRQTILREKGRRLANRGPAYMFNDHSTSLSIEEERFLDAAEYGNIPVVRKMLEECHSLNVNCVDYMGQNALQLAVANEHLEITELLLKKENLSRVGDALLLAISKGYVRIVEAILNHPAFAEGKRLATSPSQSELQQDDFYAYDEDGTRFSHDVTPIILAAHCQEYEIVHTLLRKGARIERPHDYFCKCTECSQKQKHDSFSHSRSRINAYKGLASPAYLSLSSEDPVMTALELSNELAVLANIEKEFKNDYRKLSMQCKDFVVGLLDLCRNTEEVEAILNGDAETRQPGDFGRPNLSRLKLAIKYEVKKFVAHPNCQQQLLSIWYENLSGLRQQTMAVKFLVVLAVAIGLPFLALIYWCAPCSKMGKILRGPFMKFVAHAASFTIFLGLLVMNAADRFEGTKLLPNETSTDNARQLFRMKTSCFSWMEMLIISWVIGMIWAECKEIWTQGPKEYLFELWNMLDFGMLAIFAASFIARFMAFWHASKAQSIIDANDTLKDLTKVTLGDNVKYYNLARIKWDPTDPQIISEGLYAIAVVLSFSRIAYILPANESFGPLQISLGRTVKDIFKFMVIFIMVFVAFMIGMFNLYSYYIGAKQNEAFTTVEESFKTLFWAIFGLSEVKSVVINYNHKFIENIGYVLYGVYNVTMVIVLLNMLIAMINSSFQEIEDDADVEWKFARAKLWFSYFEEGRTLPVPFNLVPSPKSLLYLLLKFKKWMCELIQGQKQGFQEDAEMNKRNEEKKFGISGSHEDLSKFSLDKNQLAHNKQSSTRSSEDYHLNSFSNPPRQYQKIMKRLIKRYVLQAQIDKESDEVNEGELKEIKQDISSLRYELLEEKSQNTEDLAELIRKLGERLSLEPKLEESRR
TRPC4 act – opens the mouse TRPC4 cation channel; Q9QUQ5; B-score at 10 µM; AID 2237; HEK293 TRPC4beta/mu-opioid, Fluo4 calcium fluorescence; active compounds read high; hit rate 0.49% among 310,000;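 active means B-score above 5 SD of library B-scores, and initial fluorescence ratio not above library mean plus 5 SD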;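 further: positive B-score marks a calcium rise read as TRPC4 activation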
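Assay system: HEK293 cells stably co-expressing mouse TRPC4beta and mu-opioid receptor / Timing: Fluo4 dye loading 45 min at room temperature, 110 s recording / Signal: Fluo4 calcium-sensitive dye fluorescence, kinetic, 1 Hz baseline / Read-out: integrated baseline-normalised fluorescence ratio, converted to per-well B score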
TRPC4 block – blocks the mouse TRPC4 cation channel; Q9QUQ5; HEK293 TRPC4beta/mu-opioid, DAMGO-evoked Fluo4 calcium flux; active compounds read low; B-score at 10 µM; hit rate 0.39% among 300,000;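 active means B-score over 3 SD under the library average, no early fluorescence shift, positive overall ratio signal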
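Test system – stable TRPC4beta/mu-opioid receptor HEK293 cells · Probe or stimulus – DAMGO, a submaximal dose followed by a maximal one · Dosing – one concentration per compound · Signal – Fluo4 calcium fluorescence by kinetic imaging, 5 s 1 Hz baseline · Evaluation – per-well B score of integrated baseline-normalized Fluo4 ratio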
TRPC6 inh – inhibitors of mouse TRPC6 channel; Q61143; HEK293-TRPC6, membrane potential dye, ACh-evoked depolarization; active compounds read low; B-score at 10 µM; hit rate 1.1% among 310,000; AID 2553;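 active means B-score under library mean minus 3 SD, initial fluorescence not abnormally high, positive integrated signal ratio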;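 further: B-score derived from integrated fluorescence ratio over the kinetic read; more negative B-score means stronger inhibition of depolarization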
TRPC4 PAM – allosteric potentiators of mouse TRPC4 channel; hit rate 0.42% among 310,000; Q9QUQ5; B-score at 10 µM; AID 2227; HEK293 TRPC4beta/mu-opioid, DAMGO EC20, Fluo-4 Ca2+ flux; active compounds read high;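 active means B-score of calcium response area above 5 SD of library B-scores, with initial fluorescence ratio within 5 SD of library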
Large screens that a line does not name were inactive. Hits are enriched below; roughly 2.3% of the tested compounds scored in any of these assays.

C/C(=N\N(c1ccccc1)c1ccccc1)c1ccc(N)cc1	TRPC4 PAM 24
Cc1cc2cc(C#N)c(NCCNC(=S)NCCCN3CCOCC3)nc2cc1C	TRPC4 block -6
CC(=O)C1=C(c2ccc(Br)cc2)C(=O)c2ccccc2C1=O	TRPC4 PAM 35
OC(CC#CCN1CCCCC1)(c1ccccc1)c1ccccc1	none
Cc1cc(NCc2ccccc2)c2ccccc2n1	none
CCC(C)c1ccccc1NC(=O)C(C)OC(=O)c1ccco1 (configuration not stated)	none
CCCCCn1c(=O)[nH]c2cc(C(=O)NCCCN(C)Cc3ccccc3)ccc2c1=O	TRPC4 PAM 12
Cc1ccccc1NC(=O)N1CCC(NC(=O)C2CCCCC2)CC1	none
NC(=O)c1nsc(C(=O)N(Cc2ccco2)C(C(=O)NCC2CCCO2)c2ccc(F)cc2)c1N (configuration not stated)	TRPC4 block -6
CCOC(=O)N1CCC(c2cc(=O)n3[nH]c(-c4ccccc4)cc3n2)CC1	none
COc1ccc(C(CNC(=O)C(Cc2ccccc2)NC(N)=O)N(C)C)cc1 (configuration not stated)	TRPC4 act 112
CN(C)CCNC(=O)c1cc(Sc2ccc(F)cc2)nc2ccccc12	TRPC4 PAM 31
CC(OC(=O)CNC(=O)c1ccccc1F)C(=O)Nc1nc(-c2ccccc2)cs1 (configuration not stated)	TRPC4 block -6
Cc1ccn2cc(CCNC(=O)CC(C)(C)C)nc2c1	none
COc1ccc(OCCCC(=O)N(C)CC(=O)Nc2ccccc2Cl)cc1	none
COCCn1c(SCc2nc3ccccc3c(=O)[nH]2)nc2ccccc2c1=O	none
Cc1ccc2cccnc2c1N	none
Cc1ccc(NC(=S)N2CCCN(Cc3ccc(F)cc3)C2)c(C)c1	TRPC4 act 60
COc1ccc2[nH]c(C(=O)O)c(NS(=O)(=O)c3ccc(C)cc3C)c2c1	none
CN(C)CCCN(C(=O)c1ccc(S(=O)(=O)N(C)C)cc1)c1nc2ccc(F)cc2s1	TRPC4 act 49, TRPC4 block -5
OCCNCCSc1ccc(Cl)cc1	TRPC4 act 104
CCOCCCNC(=O)c1ccc2c(=O)n(CCCOCC)c(=S)[nH]c2c1	none
O=C(CNS(=O)(=O)c1ccc2ccccc2c1)NCCc1ccccn1	TRPC4 act 137
O=C(O)c1cc(S(=O)(=O)N2CC3CC3C2C(=O)O)c(Cl)cc1Cl (configuration not stated)	none
Cc1cc(C)c2nc(C)cc(N/N=C/c3ccc(O)cc3)c2c1	TRPC4 block -6
CC(C)CNC(=O)c1cccc(NC(=O)Cc2ccc(Cl)cc2)c1	none
COC(=O)Nc1cc(C)nc2ccccc12	none
COc1ccc(-c2nn(-c3ccccc3C)cc2CNC(C)c2cn(C)nc2C)cc1F (configuration not stated)	TRPC4 act 118
COc1ccc(C(=O)O)cc1S(=O)(=O)N(C)CCc1ccccn1	TRPC4 act 46
Cc1ccc(Cn2c(Cc3ccccc3)nc3ccccc32)cc1	TRPC4 block -6
CCN1CCN(C2=NC(=O)/C(=C/c3ccc(C)o3)S2)CC1	TRPC4 PAM 14
CN(C)C=Nc1ncc2c3ccccc3n(Cc3ccccc3)c2c1C#N	none
COc1ccc(C(CNC(=O)Cc2cccs2)N(C)C)cc1 (configuration not stated)	TRPC4 act 99
CCCCc1nnc(NC(=O)COC)s1	none
CCOC(=O)C1(CC2CC2)CCN(Cc2cc(Cl)c(O)c(OC)c2)CC1	TRPC4 block -9
Cc1cccc(C(=O)NCCN(C)C)c1	TRPC4 act 73
O=[N+]([O-])c1ccc(O)c(C2=NNC(c3ccccc3F)C2)c1 (configuration not stated)	TRPC4 act 101, TRPC4 block -6
Cc1ccc(NC2=Nc3ccccc3CC2)cc1	TRPC4 act 54
Cc1nc(S(=O)(=O)N2CCN(C3c4ccccc4-c4ccccc43)CC2)cn1C	none
O=C(Nc1ccccc1C(=O)NCCCN1CCOCC1)c1ccc(Cl)cc1	none
CN(Cc1ccccc1)C(=O)CSc1nnc(-c2ccco2)n1-c1ccccc1	TRPC4 block -7

Screening results: PubChem BioAssay, Johns Hopkins Ion Channel Center
